Measured values published in ChEMBL document CHEMBL5104207, “Synthesis, biological evaluation and computational studies of pyrazole derivatives as Mycobacterium tuberculosis CYP121A1 inhibitors” (RSC Med Chem, 2022).
Values after ≈ are worked out from the molar mass of the structure shown.

Tested on: Mycobacterium tuberculosis
Experiment: Antimycobacterial activity against Mycobacterium tuberculosis H37Rv assessed as inhibition of bacterial growth for 5 weeks by spot culture growth inhibition assay
Format: functional
Details: 840 h
In short: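 M. tuberculosis H37Rv grown shaking at 37 °C in 7H9 with 0.5% glycerol, 10% OADC and 0.025% Tween 80 to OD 1, then diluted 1:100 and 2 µL spotted. Wells hold 7H10 agar with 0.5% glycerol and 10% OADC plus compound, two-fold serial dilutions in DMSO from 150 μg mL-1. Plates used within 24 h. Incubated 37 °C for five weeks, then MIC90 recorded.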

Work on CC(C)Oc1ccc(-c2nn(-c3ccc(Cl)cc3)cc2Cn2ccnc2)cc1 yielded an MIC90 of 15.3 µM (≈ 6.01 µg/mL).
